The source made the active and inactive calls. The rule behind the calls is not given here.
Columns and labels:
[1] = Toxicity against interferon gamma-stimulated human THP-1 monocyte cells co-cultured with human HT-29 cells assessed as reduction in cell viability at 100 uM incubated for 48 hrs by flow cytometry analysis; type: cell-based; details: thp-1, 48 h
Summary of the method: (§1)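 HT-29 cells at 10^5/well seeded and grown 24 h. Medium then replaced with medium containing IFN-γ (10 ng/ml), 5 × 10^5 THP-1 cells/well and compound at 100 µM; DMSO used as control. After 48 h, THP-1 cells collected from supernatant and cancer cells by trypsinisation. Both fixed in 4% paraformaldehyde and counted by flow cytometry relative to control.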

HT-29 [2] = assay: Antiproliferative activity against human HT-29 cells assessed as relative PD-L1 protein expression in membrane at 100 uM incubated for 48 hrs by flow cytometry analysis relative to control; type: functional
HT-29 [3] = assay: Antiproliferative activity against human HT-29 cells assessed as relative PD-L1 protein expression in whole cell at 100 uM incubated for 48 hrs by flow cytometry analysis relative to control; type: functional
HT-29 [4] = assay: Antiproliferative activity against human HT-29 cells assessed as relative c-Myc protein expression at 100 uM incubated for 48 hrs by flow cytometry analysis relative to control; type: functional
HT-29 [5] = assay: Antiproliferative activity against human HT-29 cells assessed as relative VEGFR-2 protein expression in membrane at 100 uM incubated for 48 hrs by flow cytometry analysis relative to control; type: functional
HT-29 [6] = assay: Antiproliferative activity against human HT-29 cells assessed as relative VEGFR-2 protein expression in whole cell at 100 uM incubated for 48 hrs by flow cytometry analysis relative to control; type: functional
HT-29 [7] = assay: Immunomodulatory activity in human HT-29 cells co-cultured with interferon gamma-stimulated THP-1 cells assessed as cell viability at 100 uM incubated for 48 hrs by flow cytometry analysis relative to control; type: functional; details: read-out: Activity; summary of the method: as §1
HT-29 [8] = assay: Immunomodulatory activity in human HT-29 cells co-cultured with interferon gamma-stimulated THP-1 cells assessed as reduction in number of cells at 100 uM incubated for 48 hrs; type: functional, cell-based; summary of the method: as §1
HT-29 [9] = assay: Immunomodulatory activity in human HT-29 cells co-cultured with interferon gamma-stimulated THP-1 cells assessed as induction of morphological changes by measuring cell shrinkage at 100 uM incubated for 48 hrs; type: functional, cell-based
Summary of the method: (§2)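 HT-29 cells co-cultured with IFN-γ-stimulated THP-1 cells and treated 48 h with compounds at 100 µM, with DMSO as control. Cell shrinkage and rounded morphology assessed by microscopy images.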

HT-29 [10] = assay: Immunomodulatory activity in human HT-29 cells co-cultured with interferon gamma-stimulated THP-1 cells assessed as relative CD-47 protein expression in membrane at 100 uM incubated for 48 hrs by flow cytometry analysis relative to control; type: functional
HT-29 [11] = assay: Immunomodulatory activity in human HT-29 cells co-cultured with interferon gamma-stimulated THP-1 cells assessed as relative PD-L1 protein expression in membrane at 100 uM incubated for 48 hrs by flow cytometry analysis relative to control; type: functional
HT-29 [12] = assay: Immunomodulatory activity in human HT-29 cells co-cultured with interferon gamma-stimulated THP-1 cells assessed as induction of morphological changes by measuring rounded cell morphology at 100 uM incubated for 48 hrs; type: functional, cell-based; summary of the method: as §2
HT-29 [13] = assay: Immunomodulatory activity in human HT-29 cells co-cultured with interferon gamma-stimulated THP-1 cells assessed as inhibition of cell growth at 100 uM incubated for 48 hrs by flow cytometry analysis relative to control; type: functional; summary of the method: as §1

Row | Compound | Activity [1] | Activity (HT-29 [2]) [%] | Activity (HT-29 [3]) [%] | Activity (HT-29 [4]) [%] | Activity (HT-29 [5]) [%] | Activity (HT-29 [6]) [%] | viability at 100 µM (HT-29 [7]) [%] | Activity (HT-29 [8]) | Activity (HT-29 [9]) | Activity (HT-29 [10]) [%] | Activity (HT-29 [11]) [%] | Activity (HT-29 [12]) | inhibition at 100 µM (HT-29 [13]) [%]
1 | COc1ccccc1Cn1nnc(-c2cccc(N)c2)n1 | Non-Toxic | 97 | >100 | 97 | 99 | >100 | 54 | Active | Active | 77 | 92 | Active | –
2 | COc1cccc(Cn2nnc(-c3cccc([N+](=O)[O-])c3)n2)c1 | Non-Toxic | 83 | >100 | 75 | >100 | 42 | 40 | Active | Active | 77 | 88 | Active | –
3 | O=[N+]([O-])c1cccc(-c2nnn(Cc3cccc(Br)c3)n2)c1 | Non-Toxic | >100 | 88 | 76 | 100 | 60 | 31 | – | – | 93 | 106 | – | > 70
4 | Cc1cccc(Cn2cc(-c3cccc(N)c3)nn2)c1 | Non-Toxic | – | – | – | – | – | 44 | – | – | 86 | 114 | – | –
5 | COc1ccccc1Cn1nnc(-c2cccc([N+](=O)[O-])c2)n1 | Non-Toxic | 89 | 92 | 86 | >100 | 55 | 65 | Active | Active | 85 | 93 | Active | –
6 | O=[N+]([O-])c1cccc(-c2nnn(Cc3ccccc3Br)n2)c1 | Non-Toxic | >100 | 97 | 90 | >100 | 75 | 43 | – | – | 85 | 94 | – | –
7 | O=[N+]([O-])c1cccc(-c2nnn(Cc3ccccc3)n2)c1 | Non-Toxic | 66 | >100 | 82 | >100 | >100 | 32 | – | – | 71 | 150 | – | –
8 | Nc1cccc(-c2nnn(Cc3ccccc3)n2)c1 | Non-Toxic | – | – | – | – | – | 64 | – | – | 104 | 104 | – | –
9 | COc1ccccc1Cn1cc(-c2cccc(N)c2)nn1 | Non-Toxic | – | – | – | – | – | 62 | – | – | 62 | 114 | – | –
10 | Cc1ccc(Cn2cc(-c3cccc(N)c3)nn2)cc1 | Non-Toxic | – | – | – | – | – | 73 | – | – | 101 | 144 | – | –
11 | COc1cccc(Cn2nnc(-c3cccc(N)c3)n2)c1 | Non-Toxic | >100 | >100 | 86 | 76 | >100 | 66 | Active | Active | 78 | 84 | Active | –
12 | COc1ccc(Cn2nnc(-c3cccc([N+](=O)[O-])c3)n2)cc1 | Non-Toxic | 84 | 89 | >100 | 88 | 39 | 35 | Active | Active | 96 | 102 | Active | –
13 | O=[N+]([O-])c1cccc(-c2nnn(Cc3cccc(Cl)c3)n2)c1 | Non-Toxic | >100 | 90 | >100 | 97 | >100 | 90 | – | – | 95 | 136 | – | –
14 | Cc1ccc(Cn2nnc(-c3cccc([N+](=O)[O-])c3)n2)cc1 | Non-Toxic | 63 | 92 | 78 | >100 | 65 | 22 | – | – | 88 | 168 | – | > 70
15 | Nc1cccc(-c2cn(Cc3cccc(Br)c3)nn2)c1 | Non-Toxic | – | – | – | – | – | 9 | – | – | 95 | 137 | – | > 90
16 | Nc1cccc(-c2cn(Cc3ccccc3Br)nn2)c1 | Non-Toxic | – | – | – | – | – | 35 | – | – | 75 | 110 | – | –
17 | COc1ccc(Cn2cc(-c3cccc(N)c3)nn2)cc1 | Non-Toxic | – | – | – | – | – | 40 | – | – | 82 | 113 | – | –
18 | Cc1ccccc1Cn1nnc(-c2cccc(N)c2)n1 | Non-Toxic | – | – | – | – | – | 25 | – | – | 75 | 103 | – | > 70
19 | Cc1ccccc1Cn1cc(-c2cccc(N)c2)nn1 | Non-Toxic | – | – | – | – | – | 74 | – | – | 87 | 120 | – | –
20 | COc1cccc(Cn2cc(-c3cccc(N)c3)nn2)c1 | Non-Toxic | – | – | – | – | – | 33 | – | – | 89 | 113 | – | –
21 | Nc1cccc(-c2cn(Cc3ccccc3)nn2)c1 | Non-Toxic | – | – | – | – | – | 78 | – | – | 103 | 109 | – | –
22 | Cc1cccc(Cn2nnc(-c3cccc([N+](=O)[O-])c3)n2)c1 | Non-Toxic | 65 | 97 | 89 | >100 | 84 | 42 | – | – | 73 | 166 | – | –
23 | Cc1ccccc1Cn1nnc(-c2cccc([N+](=O)[O-])c2)n1 | Non-Toxic | 64 | 94 | 91 | >100 | 72 | 56 | – | – | 75 | 165 | – | –

Source: ChEMBL document CHEMBL5390247, “Aryl azoles based scaffolds for disrupting tumor microenvironment” (Bioorg Med Chem, 2023)
